Assay outcomes (PubChem BioAssay)
Sampled rows, rich in hits. Any-hit rate of the full collection: about 2.8%.
UBC13 inh – inhibitors of human UBC13 polyubiquitin chain formation; P61088; TR-FRET; inhibition, % at 20 µM; 330,000 compounds, 0.47% hits; in the data active means inhibition above about 45%, passing the limit was not always enough
AI-2 QS mod – modulates the Vibrio harveyi AI-2 quorum sensing system | activity change, % at 7.5 µM | 300,000 compounds, 0.4% hits | Vibrio harveyi JMH597 AI-2 luminescence/OD600 ratio, 9 h; active compounds read low; strain lacks LuxN and CqsS sensors; 0 = neutral-control median | AID 2094; in the data active means activity change below about -75%, passing the limit was not always enough;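 further: luminescence divided by OD600 gain over 9 h not by final OD600 alone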
p-CIP stab down – compounds decreasing mouse p/CIP protein stability; decrease of EGFP signal, % at 10 µM; F442A p/CIP-EGFP cells, EGFP fluorescence, 16 h; 290,000 compounds, 0.01% hits; Q05BA5;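 active means EGFP signal decrease of at least 30% at 10 µM or well 3 SD below plate mean, unless failing retest; inactive means the rest, including hits failing retest or dose response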
PP1 inh – blocks human PP1-alpha phosphatase, a PP5 counter-screen. purified PP1alpha, OMFP fluorescence. inhibition, % at 6.7 µM. 320,000 compounds, 0.9% hits;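 active means inhibition above the mean inhibition of all tested compounds plus 3 SD, computed separately for each screening campaign, cut at about 15% in these data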
Target sequence (P62136 whole entry, looked up): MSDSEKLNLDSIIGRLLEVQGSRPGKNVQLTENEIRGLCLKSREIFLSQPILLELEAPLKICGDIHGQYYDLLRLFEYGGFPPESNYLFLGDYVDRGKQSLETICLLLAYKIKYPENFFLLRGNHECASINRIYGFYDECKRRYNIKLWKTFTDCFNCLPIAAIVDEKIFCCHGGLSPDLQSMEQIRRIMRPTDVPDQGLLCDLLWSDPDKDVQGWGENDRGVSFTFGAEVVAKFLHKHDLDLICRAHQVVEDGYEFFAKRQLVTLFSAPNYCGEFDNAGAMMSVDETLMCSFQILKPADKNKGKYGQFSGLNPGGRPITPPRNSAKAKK
T cruzi repl – blocks replication of Trypanosoma cruzi. inhibition, % (concentration not given with the values). T. cruzi beta-gal in NIH3T3, luminescence, 90 h. 300,000 compounds, 1.4% hits;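 active means mean inhibition across valid replicates above about 55%, limit read from the data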;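 further: signal also drops with host cell toxicity which is not excluded here; 0% = plate median of DMSO wells and 100% = zero luminescence signal; higher percent means less beta-gal luminescence so fewer parasites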
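System: mouse NIH/3T3 fibroblasts infected with β-gal-expressing T. cruzi Tulahuen C4 / Input: NIH/3T3 cells, 5,000 per well / Buffer or medium: Low-serum DMEM with 2% FBS / Probe or stimulus: 5000 reporter trypomastigotes per well / Schedule: ≥90 h infection period, 3 h prior cell attachment / Measured by: GalScreen luminescence, 60 min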
Casp3 UBC13 ctr – inhibits human caspase-3 in UBC13 counter-screen; shares compounds with UBC13 inh; Recombinant caspase-3, Caspase-Glo 3/7 luminescence, 60 min; inhibition, % at 20 µM; 1,400 compounds, 4% hits;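 active means mean inhibition across replicates above about 26%, limit read from the data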;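 further: plate controls were DMSO with caspase-3 for no effect and DMSO wells lacking enzyme for full effect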
Target sequence (P42574 whole entry, looked up): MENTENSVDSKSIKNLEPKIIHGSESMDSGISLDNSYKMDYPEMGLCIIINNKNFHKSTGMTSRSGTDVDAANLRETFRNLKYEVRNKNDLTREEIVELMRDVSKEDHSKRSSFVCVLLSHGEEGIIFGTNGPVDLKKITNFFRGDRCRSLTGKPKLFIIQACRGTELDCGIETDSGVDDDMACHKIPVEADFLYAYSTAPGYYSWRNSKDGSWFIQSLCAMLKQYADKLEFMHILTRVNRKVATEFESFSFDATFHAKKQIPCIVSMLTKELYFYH
UBC13 conf – confirmation of human UBC13 polyubiquitin inhibitors. inhibition, % at 10 µM. AID 488859. shares compounds with UBC13 inh. 1,400 compounds, 68% hits. UBC13 polyubiquitination, TR-FRET, biochemical; in the data active means inhibition above about 45%
Starred values were filed as active, the others as inactive.

What do the screens show for `O=C1c2cccc3cccc(c23)N1Cc1ccc(F)cc1`?
UBC13 inh: 83*; AI-2 QS mod: 14; p-CIP stab down: -31; PP1 inh: 5; T cruzi repl: -3; Casp3 UBC13 ctr: 3; UBC13 conf: 96*

How did Cc1cccc(N(C(=O)c2snc(C(N)=O)c2N)C(C(=O)NCC2CCCO2)c2c[nH]c3ccccc23)c1 (stereo unspecified) do in these assays?
UBC13 inh: 77*; AI-2 QS mod: 15; p-CIP stab down: 6; PP1 inh: 2; T cruzi repl: 5; Casp3 UBC13 ctr: 4; UBC13 conf: 81*

How did CCCCN1C(=N)N([C@@H](CCC)CN2CCC[C@H]2CN2C(N)=NC[C@@H]2Cc2ccccc2)C[C@H]1Cc1ccccc1 do in these assays?
UBC13 inh: 54*; Casp3 UBC13 ctr: -4; UBC13 conf: 36

Results for O=C(Cn1c(=O)sc2ccccc21)Nc1ccccc1 ?
UBC13 inh: 11; AI-2 QS mod: 13; p-CIP stab down: -4; PP1 inh: 1; T cruzi repl: -16

Results for CC(C)(C)CN1CCN(Cc2nc(-c3ccc(F)cc3)cs2)CC1CCO (stereo unspecified) ?
UBC13 inh: -4; AI-2 QS mod: 14; p-CIP stab down: -12; PP1 inh: 2; T cruzi repl: -28

Results for CCOC(=O)N1CCc2c(sc(NC(=O)CN(CC)CC)c2C#N)C1 ?
UBC13 inh: 78*; AI-2 QS mod: -6; p-CIP stab down: 0; PP1 inh: -3; T cruzi repl: -3; Casp3 UBC13 ctr: -2; UBC13 conf: 95*

Results for CC(=O)c1ccc(Sc2ccc(C(C)=O)cc2)cc1 ?
UBC13 inh: 45*; AI-2 QS mod: 26; p-CIP stab down: -6; PP1 inh: -2; T cruzi repl: 4; Casp3 UBC13 ctr: 4; UBC13 conf: 32

How did CC/C(=C(\c1ccc(O)cc1)c1ccc(OCCN(C)C)cc1)c1ccccc1 do in these assays?
UBC13 inh: 79*; AI-2 QS mod: 2; p-CIP stab down: -4; PP1 inh: -2; T cruzi repl: 32; Casp3 UBC13 ctr: -5; UBC13 conf: 55*

How did CCOC(=O)C1=C(c2ccccc2)NC(=O)NC1c1cc(Cl)c(O)c(OC)c1 (stereo unspecified) do in these assays?
UBC13 inh: 0; AI-2 QS mod: 17; p-CIP stab down: -2; PP1 inh: 0; T cruzi repl: -2

What do the screens show for `CCC[C@@H](CN1CCC[C@H]1CN1C(N)=NC[C@@H]1Cc1ccccc1)N1C[C@@H](Cc2ccccc2)N(CCCC2CCCC2)C1=N`?
UBC13 inh: 65*; Casp3 UBC13 ctr: -4; UBC13 conf: 58*

What do the screens show for `CCOc1ccccc1NC(=O)COc1cccnc1[N+](=O)[O-]`?
UBC13 inh: 51*; Casp3 UBC13 ctr: 3; UBC13 conf: 38

Results for CC(=O)c1ccc(N2CCN(C(=O)c3ccc(C(=O)c4ccccc4)cc3)CC2)cc1 ?
UBC13 inh: 4; PP1 inh: -2

Results for CCCCCCCCC(=O)N1CCN(c2cc3c(cc2F)c(=O)c(C(=O)O)cn3CC)CC1 ?
UBC13 inh: 46*; AI-2 QS mod: 2; p-CIP stab down: -3; PP1 inh: 14; T cruzi repl: -12; Casp3 UBC13 ctr: 1; UBC13 conf: 16

Results for COc1ccc(C2=NS(=O)(=O)N(C)C(C(=O)N(C)Cc3ccccc3)=C2)cc1OC ?
UBC13 inh: -2; AI-2 QS mod: 0; p-CIP stab down: -11; PP1 inh: -7; T cruzi repl: 9

What do the screens show for `CCOC(=O)c1cc(-c2ccccc2)sc1NC(=O)C(C)C`?
UBC13 inh: 6; AI-2 QS mod: 31; p-CIP stab down: -12; PP1 inh: -3; T cruzi repl: 24

What do the screens show for `NC1=NC[C@H](c2ccccc2)N1CCCCC1CCCCC1`?
UBC13 inh: 79*; AI-2 QS mod: 33; p-CIP stab down: -10; PP1 inh: 9; T cruzi repl: 50; Casp3 UBC13 ctr: -3; UBC13 conf: 72*

What do the screens show for `O=C1c2cccc3cccc(c23)C(=O)N1Nc1ccccc1`?
UBC13 inh: 52*; AI-2 QS mod: 1; p-CIP stab down: -11; PP1 inh: 0; T cruzi repl: -20; Casp3 UBC13 ctr: -1; UBC13 conf: 43

Results for CCOC(=O)c1cc(-c2ccccc2C)n(CC2CC(c3cccc([N+](=O)[O-])c3)=NO2)n1 (stereo unspecified) ?
UBC13 inh: 9; PP1 inh: 3

What do the screens show for `COc1cc(OC)c(N(C)S(=O)(=O)c2cccc(C(=O)NC3=NCCS3)c2)cc1Cl`?
UBC13 inh: 13; AI-2 QS mod: 10; p-CIP stab down: -2; PP1 inh: -2; T cruzi repl: 9

What do the screens show for `CCOC(=O)Cc1csc(NC(=O)c2ccc(C)cc2)n1`?
UBC13 inh: -1; AI-2 QS mod: 0; p-CIP stab down: -17; PP1 inh: -3; T cruzi repl: -5

How did COCCN1C(=O)C(CC(=O)Nc2ccc(C(=O)O)cc2)SC1=Nc1ccccc1 (stereo unspecified) do in these assays?
UBC13 inh: 6; AI-2 QS mod: 30; p-CIP stab down: 6; PP1 inh: 0

How did CCOC(=O)CN1C(=O)SC(Nc2ccc(C)cc2)C1=O (stereo unspecified) do in these assays?
UBC13 inh: -6; AI-2 QS mod: 1; p-CIP stab down: 2; PP1 inh: -3; T cruzi repl: -25

Results for CC[C@@H](C)[C@@H]1CN([C@@H](C)CN2CCC[C@H]2CN2C(N)=NC[C@H]2CC(C)C)C(=N)N1CCc1ccc(Cl)c(Cl)c1 ?
UBC13 inh: 69*; Casp3 UBC13 ctr: 0; UBC13 conf: 70*

How did CC(C)CCn1c(SCC(=O)NC2CCS(=O)(=O)C2)nc2cc(Cl)ccc2c1=O (stereo unspecified) do in these assays?
UBC13 inh: -12; AI-2 QS mod: 20; PP1 inh: -6; T cruzi repl: -8

What do the screens show for `CC(C(=O)NC1CCCC1)N(C(=O)c1snc(C(N)=O)c1N)c1ccc2c(c1)OCCO2` (stereo unspecified)?
UBC13 inh: 72*; AI-2 QS mod: 2; p-CIP stab down: -2; PP1 inh: -3; T cruzi repl: 0; Casp3 UBC13 ctr: 1; UBC13 conf: 72*

What do the screens show for `Cc1ccc(S(=O)(=O)N2CCCN(C(=O)c3ccc(-n4cccn4)cc3)CC2)cc1`?
UBC13 inh: 6; PP1 inh: -3

How did O=C(CN1C(=O)c2ccccc2S1(=O)=O)Nc1cccnc1 do in these assays?
UBC13 inh: 3; AI-2 QS mod: -31; p-CIP stab down: -2; PP1 inh: -1; T cruzi repl: -8
